Fh CTSL1 inh = cathepsin L1 inhibition, PFM18AAP counter-screen | recombinant F. hepatica cathepsin L1, Z-Leu-Arg-MCA fluorescence | 0.49% of 300,000 active | inhibition, % at 5.96 µM;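 active = inhibition above the mean of all tested compounds plus 3 SD, set per screening campaign, cut at about 17% in these data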
IMP-1 inhibitor = inhibitors of Pseudomonas aeruginosa IMP-1 metallo-beta-lactamase | purified IMP-1, nitrocefin hydrolysis, epi-absorbance fluorescence | inhibition, % at 5.6 µM | 0.45% of 290,000 active;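 active = inhibition above the mean plus 3 SD of all compounds in the same screening run, cut at about 4.5% in these data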
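System: Purified IMP-1 | Read-out basis: Percent enzyme inhibition | Controls: IMP-1 with DMSO as 0%, enzyme-free DMSO as 100% | Replicates: One well per compound | Doses: 5.6 µM nominal single concentration | Detection: Epi-absorbance fluorescence, 480 nm excitation, 530 nm emission | Incubation: 25 °C, 15 min preincubation, 25 min reaction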
PfM18AAP inh = PfM18AAP enzyme inhibition; inhibition, % at 7.35 µM; recombinant PfM18AAP, H-Glu-NHMec fluorogenic cleavage; 1.2% of 290,000 active;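 active = inhibition above the campaign mean inhibition over all tested compounds plus 3 SD, cut at about 28% in these data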
VIM-2 inh = blocks Pseudomonas aeruginosa VIM-2 metallo-beta-lactamase; purified VIM-2, nitrocefin hydrolysis, epi-absorbance fluorescence; inhibition, % at 5.6 µM; 0.89% of 290,000 active; AID 1527;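 active = inhibition above the mean of all tested compounds plus 3 SD, cutoff set per screening run, cut at about 7.5% in these data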;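 note: red hydrolysis product quenches plate fluorescence so inhibitors raise well fluorescence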
Of the large screens only hits and unclear results are named; the others gave an inactive call. Only some compounds are listed: those with a hit (about 2.7% of all), similar ones and a draw of the others.

CS(=O)(=O)Nc1ccc(Cc2noc(-c3ccc4[nH]cc(CCN)c4c3)n2)cc1	VIM-2 inh 29
C=C(C)[C@@]12OC3(c4ccccc4)O[C@@H]1C1[C@@H]4O[C@]4(CO)[C@@H](O)[C@]4(O)C(=O)C(C)=C[C@H]4[C@@]1(O3)[C@H](C)[C@H]2OC(=O)/C=C/C=C/c1ccccc1 (some centres not stated)	none (no result: IMP-1 inhibitor, PfM18AAP inh, VIM-2 inh)
CCCCn1c(N)c(C(=O)NCCN2CCOCC2)c2nc3ccccc3nc21	none
C=CCn1c(O)c(/C=C2/C=c3ccccc3=N2)c(=O)[nH]c1=S	IMP-1 inhibitor 11
CC/C(=N\Nc1ccccc1)c1c(O)n(-c2ccc(OC)cc2)c(=O)[nH]c1=O	none
Cc1cc(OCc2nn[nH]n2)c2c3c(c(=O)oc2c1)CCCC3	VIM-2 inh 9.0
CCC(=Nc1cc(OC)ccc1OC)c1c(O)[nH]c(=O)[nH]c1=O	PfM18AAP inh 29
O=C1NC(=O)N(c2ccc(Br)cc2)C(=O)/C1=C/c1ccsc1	none
Cc1cc(OCC(=O)NCc2ccc(S(N)(=O)=O)cc2)c2c3c(c(=O)oc2c1)CCC3	VIM-2 inh 9.4
CC1CCN(c2cc(Br)c([N+](=O)[O-])cc2F)CC1	none
Nc1ncn[nH]1	none (no result: IMP-1 inhibitor, PfM18AAP inh, VIM-2 inh)
CCC(=Nc1ccc(OC)cc1OC)c1c(O)[nH]c(=O)[nH]c1=O	none
CN1C(=O)/C(=C\c2ccc(Br)s2)C(=O)NC1=S	none
CN1[C@@H]2CC[C@H]1CC(OC1c3ccccc3CCc3ccccc31)C2 (some centres not stated)	none (no result: IMP-1 inhibitor, PfM18AAP inh, VIM-2 inh)
O=c1[nH]c(O)c(C=Nc2ccccc2Oc2ccccc2)c(=O)[nH]1	none
COc1ccccc1CN1CCN(C(=O)COc2ccc3ccccc3c2)CC1	none
O=[N+]([O-])c1ccc(NCc2ccccc2)c2nonc12	IMP-1 inhibitor 30, VIM-2 inh 23
CN1CCN(c2ccc3nccnc3c2)CC1	none
N/C(=N\N=C/c1ccc(-c2ccc(O)c(C(=O)O)c2)o1)N[N+](=O)[O-]	PfM18AAP inh 31
O=C1NC(=O)N(c2ccc(F)cc2)C(=O)/C1=C/c1ccsc1	Fh CTSL1 inh 35
CC[C@H](C)[C@@H]1O[C@@]2(C=CC1C)CC1C[C@@H](CC=C(C)C(O[C@H]3CC(OC)C(O[C@H]4CC(OC)C(O)C(C)O4)C(C)O3)C(C)C=CC=C3CO[C@@H]4C(O)C(C)=C[C@@H](C(=O)O1)[C@]34O)O2 (some centres not stated)	none (no result: IMP-1 inhibitor, PfM18AAP inh, VIM-2 inh)
O=C1CN(O)C(c2ccccc2Cl)=c2cc(Br)ccc2=N1	none
COCCNC(=O)Cn1cc(C=C2C(=O)NC(=O)NC2=O)c2ccccc21	PfM18AAP inh 31
CCOc1cc2c(cc1OCC)-n1cccc1C(c1cccc([N+](=O)[O-])c1)NC2 (configuration not stated)	none
C=CCn1c(O)c(C=Nc2ccc(F)cc2)c(=O)[nH]c1=O	none
CCN1C(=O)NC(=O)/C(=C\c2cn(CC(=O)N3CCCCC3)c3ccccc23)C1=O	VIM-2 inh 11
CCCCn1c(O)c(C(C)=NCCCn2ccnc2)c(=O)[nH]c1=O	none
CN1C(=O)CN=C(c2ccccc2Cl)c2cc(Br)ccc21	IMP-1 inhibitor 11
O=c1c2ccccc2nc(CSc2ncnc3nc[nH]c23)n1-c1ccccc1Cl	Fh CTSL1 inh 21
C=CCOC(=O)COc1cc(C)cc2oc(=O)c3c(c12)CCC3	none
CC(=NCCCn1ccnc1)c1c(O)n(C)c(=O)n(C)c1=O	VIM-2 inh 66
C[n+]1c(-c2ccccc2)c2cc(N)ccc2c2ccc(N)cc21	Fh CTSL1 inh 31, PfM18AAP inh 34
NC(=S)N/N=C/c1coc2ccccc2c1=O	PfM18AAP inh 29
CN1CCN(c2ccc(N)c(N3CCN(C)CC3)c2)CC1	PfM18AAP inh 30
CCOC(=O)c1c(N)n(CCN2CCCCC2)c2nc3ccccc3nc12	VIM-2 inh 7.8
Cc1cc(/C=C2\C(=O)NC(=O)N(c3ccccc3F)C2=O)c(C)n1-c1cc(C(=O)O)cc(C(=O)O)c1	PfM18AAP inh 30
O=C1NC(=O)C(=Cc2coc3ccccc3c2=O)C(=O)N1	none
CCc1ccc(-n2c(O)c(/C=N/NC(=O)c3ccncc3)c(=O)[nH]c2=O)cc1	IMP-1 inhibitor 13
O=C1NC(=S)NC(=O)C1=Cc1ccc(Br)s1	IMP-1 inhibitor 7.1
CCNc1nc(NC(C)(C)C)nc(SC)n1	none (no result: IMP-1 inhibitor, PfM18AAP inh, VIM-2 inh)
NCCc1c[nH]c2ccc(F)cc12	none
CCN1C(=O)NC(=O)/C(=C\c2cn(CC(=O)N3CCCC3)c3ccccc23)C1=O	none
CC(N)Cc1c[nH]c2c1ccc1ccccc12 (configuration not stated)	PfM18AAP inh 30
CCc1cc(=O)oc2c(C)c(OCC(=O)N3C[C@H]4C[C@@H](C3)c3cccc(=O)n3C4)ccc12	none

From PubChem BioAssay
